Experimental data gathered from unrelated publications.
Target: NUAK family SNF1-like kinase 1 (NUAK1, Homo sapiens, UniProt O60285)
Sequence (O60285 1-661, as in one of the studies): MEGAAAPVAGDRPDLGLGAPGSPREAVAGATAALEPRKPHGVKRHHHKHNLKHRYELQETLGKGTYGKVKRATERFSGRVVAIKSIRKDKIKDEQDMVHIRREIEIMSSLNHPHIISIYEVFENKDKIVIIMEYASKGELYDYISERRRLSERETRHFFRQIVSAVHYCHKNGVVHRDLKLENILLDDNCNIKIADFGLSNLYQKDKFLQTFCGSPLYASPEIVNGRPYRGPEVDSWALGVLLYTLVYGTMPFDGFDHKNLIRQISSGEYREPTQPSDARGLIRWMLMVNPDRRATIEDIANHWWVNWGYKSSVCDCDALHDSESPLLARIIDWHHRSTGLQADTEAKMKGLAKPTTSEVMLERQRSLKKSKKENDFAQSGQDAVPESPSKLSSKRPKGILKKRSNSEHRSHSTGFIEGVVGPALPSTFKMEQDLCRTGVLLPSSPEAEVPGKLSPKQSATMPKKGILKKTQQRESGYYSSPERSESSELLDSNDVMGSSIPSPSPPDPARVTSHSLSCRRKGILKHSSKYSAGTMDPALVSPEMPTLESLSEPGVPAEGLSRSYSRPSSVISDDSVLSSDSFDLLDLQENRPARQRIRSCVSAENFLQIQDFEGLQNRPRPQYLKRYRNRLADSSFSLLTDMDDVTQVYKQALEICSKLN

Structure (SMILES) | test | setting | remaining binding [%]
O=C(c1ccc(Nc2ncc(Cl)c(-c3ccc(Cl)s3)n2)cc1)N1CCC(N2CCCC2)CC1 | binding, competition with immobilised ligand | 1 µM | 0.65
COc1ccnn2ncc(-c3ccnc(N(C)C)n3)c12 | binding | 1 µM | 82
CNC(=O)[C@@H]1CC[C@@H](n2c(-c3ccc4cnccc4c3)nc3ccc(C(=O)NCc4cccc(C(N)=O)c4)cc32)C1 | binding, competition with immobilised ligand | 1 µM | 84
O=C(NC[C@@H]1[C@H]2CN(C(=O)OCc3cc(C(F)(F)F)cc(C(F)(F)F)c3)C[C@@H]12)c1ccc2[nH]nnc2c1 | cell-free assay, competition with immobilised ligand | 1 µM | 87
C[C@H]1CCN(c2nccc(-c3cnn4ncccc34)n2)C1 | binding | 1 µM | 90
c1cncc(-c2cccc(Nc3nccc(NC4CCCCC4)n3)c2)c1 | binding, competition with immobilised ligand | 10 µM | 16
Cn1cc(Cl)c2c(Oc3c(F)cc(Nc4cc(Cl)nc(N)n4)cc3F)ccnc21 | cell-free assay, competition with immobilised ligand | 0.1 µM | 96
O=C(NCCCN1CCOCC1)c1ccc(Nc2nccc(-c3cc4ccccc4s3)n2)cc1 | binding, competition with immobilised ligand | 1 µM | 13
CN(C)C(=O)Cn1cc(-c2nc([C@@](C)(c3ccc(-c4cnc(N)nc4)cc3)C3CC3)no2)cn1 | cell-free assay, competition with immobilised ligand | 1 µM | 100
CCN1CCN(Cc2ccc(C(=O)Nc3ccc(C)c(Oc4ccc5c(c4)CC(=O)N5)c3)cc2C(F)(F)F)CC1 | binding, competition with immobilised ligand | 1 µM | 100
N[C@H]1CCN(c2nccc(-c3cnn4ncccc34)n2)C1 | binding | 1 µM | 63
O=C(c1ccc(Nc2ncc(Cl)c(-c3cc4ccccc4s3)n2)cc1)N1CCC(N2CCCC2)CC1 | binding, competition with immobilised ligand | 1 µM | 2.6
C[C@H](c1ccnc(Nc2nc3ccc(-c4cc(N(C)C)ncn4)cc3[nH]2)c1)N1CCN(C(=O)CC(F)(F)F)CC1 | cell-free assay, competition with immobilised ligand | 0.1 µM | 93
COc1cnc(Nc2cccc(S(N)(=O)=O)c2)nc1N1CCN(c2ccccc2)C(=O)C1 | binding, competition with immobilised ligand | 1 µM | 86
CC1CCCN1c1nccc(-c2cnn3ncccc23)n1 (stereo not drawn) | binding | 1 µM | 89
O=C(NCc1ncc(C(F)(F)F)cc1Cl)c1ccc2c(c1)C1(CCS(=O)(=O)CC1)[C@H](C1CC1)N2S(=O)(=O)c1ccc(F)cc1 | cell-free assay, competition with immobilised ligand | 1 µM | 83
O=C(Nc1c[nH]nc1C(=O)NC1CCNCC1)c1cc(F)cc(F)c1 | binding, competition with immobilised ligand | 1 µM | 76
c1cnn2ncc(-c3ccnc(N4CCC45COC5)n3)c2c1 | binding | 1 µM | 100
